Data on seven compounds can be found in ChEMBL document CHEMBL4828713, “DNA-Encoded Library Hit Confirmation: Bridging the Gap Between On-DNA and Off-DNA Chemistry” (ACS Med Chem Lett, 2021).

The structures appear in SMILES notation.

For test [1], the target named is Vascular endothelial growth factor receptor 2 (Homo sapiens, UniProt P35968). Briefly: Inhibition of VEGFR2 (unknown origin).
In test [2] the target is T1, Receptor-interacting serine/threonine-protein kinase 2 (Homo sapiens, UniProt O43353). As to the kind of experiment: Inhibition of RIP2 (unknown origin).
In test [3] the target is T2, TGF-beta receptor type-1 (Homo sapiens, UniProt P36897).
T2 sequence (P36897 whole entry): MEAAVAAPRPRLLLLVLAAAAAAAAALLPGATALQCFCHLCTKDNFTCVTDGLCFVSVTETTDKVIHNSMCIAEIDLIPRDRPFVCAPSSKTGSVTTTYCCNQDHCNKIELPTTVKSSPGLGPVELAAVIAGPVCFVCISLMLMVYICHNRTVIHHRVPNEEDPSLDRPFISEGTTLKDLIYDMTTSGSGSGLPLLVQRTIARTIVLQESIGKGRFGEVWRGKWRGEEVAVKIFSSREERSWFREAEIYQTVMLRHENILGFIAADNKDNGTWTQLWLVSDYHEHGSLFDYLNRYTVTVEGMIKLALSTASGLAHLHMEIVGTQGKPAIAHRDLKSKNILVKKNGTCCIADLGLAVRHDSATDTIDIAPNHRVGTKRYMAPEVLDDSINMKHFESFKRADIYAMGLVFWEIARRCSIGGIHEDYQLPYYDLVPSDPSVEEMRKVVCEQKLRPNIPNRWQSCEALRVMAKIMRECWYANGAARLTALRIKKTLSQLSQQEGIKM
As to the kind of experiment: Inhibition of ALK5 (unknown origin).

The target in test [4] is Epidermal growth factor receptor (Homo sapiens, UniProt P00533). As to the kind of experiment: Inhibition of EGFR (unknown origin).
The target in test [5] is T1, Receptor-interacting serine/threonine-protein kinase 2. As to the kind of experiment: Inhibition of RIP2 (unknown origin) by fluorescence polarization based binding assay.
Test [6] shares this target. Briefly: Relative binding affinity to RIP2 (unknown origin) by affinity selection mass spectrometry analysis. The procedure, abridged:
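Test material was freed from the DNA headpiece by cleaving the tetrahydropyranyl linker with 0.1% formic acid at 60 °C for 1 h. The released compound was then tested by affinity selection mass spectrometry, and binding was expressed as relative binding affinity (%RBA).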

For test [7] the target is unchanged. As to the kind of experiment: Inhibition of RIP2 (unknown origin) by biochemical assay.

T1 sequence (O43353 whole entry): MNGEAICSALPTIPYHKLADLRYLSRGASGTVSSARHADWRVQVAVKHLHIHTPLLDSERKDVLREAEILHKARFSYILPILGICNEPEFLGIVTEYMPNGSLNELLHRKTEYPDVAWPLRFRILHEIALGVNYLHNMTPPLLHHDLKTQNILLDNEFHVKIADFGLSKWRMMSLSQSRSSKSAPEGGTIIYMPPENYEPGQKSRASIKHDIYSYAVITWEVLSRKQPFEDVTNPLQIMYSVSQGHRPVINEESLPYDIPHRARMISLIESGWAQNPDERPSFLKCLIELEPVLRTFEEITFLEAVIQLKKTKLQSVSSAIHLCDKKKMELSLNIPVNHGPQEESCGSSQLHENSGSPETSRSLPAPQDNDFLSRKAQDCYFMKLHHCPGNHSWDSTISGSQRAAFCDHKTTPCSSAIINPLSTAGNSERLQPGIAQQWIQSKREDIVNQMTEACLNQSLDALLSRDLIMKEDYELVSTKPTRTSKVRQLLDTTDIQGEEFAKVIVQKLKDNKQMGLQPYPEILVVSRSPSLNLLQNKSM
Chain of Vascular endothelial growth factor receptor 2 (P35968 whole entry): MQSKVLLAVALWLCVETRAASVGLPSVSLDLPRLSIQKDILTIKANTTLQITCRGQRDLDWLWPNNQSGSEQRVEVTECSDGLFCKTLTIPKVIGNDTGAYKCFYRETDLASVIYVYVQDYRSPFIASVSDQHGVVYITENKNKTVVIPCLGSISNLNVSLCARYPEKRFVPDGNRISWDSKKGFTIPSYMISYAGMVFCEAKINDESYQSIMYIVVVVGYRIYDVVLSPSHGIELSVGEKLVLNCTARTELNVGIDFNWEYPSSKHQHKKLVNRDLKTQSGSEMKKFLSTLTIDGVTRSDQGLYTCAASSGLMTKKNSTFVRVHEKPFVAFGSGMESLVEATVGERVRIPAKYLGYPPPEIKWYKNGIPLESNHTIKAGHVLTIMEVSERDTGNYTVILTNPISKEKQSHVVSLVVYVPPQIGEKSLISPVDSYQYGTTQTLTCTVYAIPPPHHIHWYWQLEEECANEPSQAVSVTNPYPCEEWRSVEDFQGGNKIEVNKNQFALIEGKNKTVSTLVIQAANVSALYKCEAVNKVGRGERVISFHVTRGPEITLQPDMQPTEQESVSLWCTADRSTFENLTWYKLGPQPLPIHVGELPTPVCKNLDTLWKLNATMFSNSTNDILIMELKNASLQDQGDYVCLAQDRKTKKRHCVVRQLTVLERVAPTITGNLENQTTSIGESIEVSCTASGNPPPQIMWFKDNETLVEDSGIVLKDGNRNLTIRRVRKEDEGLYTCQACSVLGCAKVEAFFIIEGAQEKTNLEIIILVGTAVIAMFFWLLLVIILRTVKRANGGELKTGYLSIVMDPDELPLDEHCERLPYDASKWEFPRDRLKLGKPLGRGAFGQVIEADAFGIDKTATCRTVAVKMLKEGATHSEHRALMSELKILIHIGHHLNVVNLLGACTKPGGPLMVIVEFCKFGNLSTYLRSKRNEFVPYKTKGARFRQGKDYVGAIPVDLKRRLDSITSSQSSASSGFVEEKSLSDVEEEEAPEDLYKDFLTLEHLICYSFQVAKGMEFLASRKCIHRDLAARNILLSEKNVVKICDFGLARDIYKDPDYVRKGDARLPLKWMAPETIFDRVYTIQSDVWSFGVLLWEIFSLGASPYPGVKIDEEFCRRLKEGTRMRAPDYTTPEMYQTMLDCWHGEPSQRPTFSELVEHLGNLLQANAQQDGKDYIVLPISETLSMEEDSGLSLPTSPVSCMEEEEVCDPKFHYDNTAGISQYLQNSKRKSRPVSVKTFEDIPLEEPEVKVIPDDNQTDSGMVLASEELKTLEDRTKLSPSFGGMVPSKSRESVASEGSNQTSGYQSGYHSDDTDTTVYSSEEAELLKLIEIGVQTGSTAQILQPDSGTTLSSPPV
Chain of Epidermal growth factor receptor (P00533 whole entry): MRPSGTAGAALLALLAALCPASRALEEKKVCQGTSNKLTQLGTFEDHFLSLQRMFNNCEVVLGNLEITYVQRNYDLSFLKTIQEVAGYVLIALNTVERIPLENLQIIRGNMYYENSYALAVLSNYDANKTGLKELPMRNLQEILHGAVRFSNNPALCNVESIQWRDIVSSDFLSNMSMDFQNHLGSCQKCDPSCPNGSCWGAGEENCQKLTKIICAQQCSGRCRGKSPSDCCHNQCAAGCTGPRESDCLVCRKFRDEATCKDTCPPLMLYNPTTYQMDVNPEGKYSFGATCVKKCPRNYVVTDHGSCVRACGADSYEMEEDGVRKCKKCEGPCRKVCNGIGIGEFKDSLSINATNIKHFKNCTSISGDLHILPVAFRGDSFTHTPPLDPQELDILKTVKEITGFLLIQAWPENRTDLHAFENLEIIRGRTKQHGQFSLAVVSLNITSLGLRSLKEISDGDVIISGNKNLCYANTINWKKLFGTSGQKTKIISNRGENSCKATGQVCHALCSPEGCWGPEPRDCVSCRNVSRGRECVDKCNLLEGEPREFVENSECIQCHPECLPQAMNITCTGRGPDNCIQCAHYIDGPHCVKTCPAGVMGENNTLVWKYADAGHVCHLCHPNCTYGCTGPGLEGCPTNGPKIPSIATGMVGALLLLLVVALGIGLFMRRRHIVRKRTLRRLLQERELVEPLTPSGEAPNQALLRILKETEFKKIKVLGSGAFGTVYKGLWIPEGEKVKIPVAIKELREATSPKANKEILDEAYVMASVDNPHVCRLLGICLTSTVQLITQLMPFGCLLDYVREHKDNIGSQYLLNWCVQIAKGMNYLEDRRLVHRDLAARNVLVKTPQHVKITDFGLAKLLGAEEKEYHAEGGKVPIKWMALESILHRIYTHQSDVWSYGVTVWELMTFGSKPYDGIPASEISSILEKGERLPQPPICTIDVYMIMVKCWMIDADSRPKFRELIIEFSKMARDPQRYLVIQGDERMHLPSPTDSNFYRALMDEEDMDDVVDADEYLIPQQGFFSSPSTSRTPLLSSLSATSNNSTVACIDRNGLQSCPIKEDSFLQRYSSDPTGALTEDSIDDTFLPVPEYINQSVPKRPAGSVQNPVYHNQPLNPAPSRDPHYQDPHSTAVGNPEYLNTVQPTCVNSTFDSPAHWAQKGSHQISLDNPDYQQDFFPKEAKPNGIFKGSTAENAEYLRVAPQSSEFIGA

In the case of `c1ccc(-c2ccc3c(Nc4ccc5scnc5c4)ccnc3c2)cc1`, the IC50 (in general, the point on the concentration scale where inhibition reaches its midpoint) in test [1] stood at 0.016 µM; in test [2], 0.016 µM; in test [3], 2.5 µM; in test [4], 2.5 µM.
Regarding `COCCNC(=O)c1cc(CNc2ccc(Cl)c(O)c2)cc(-c2ccc3c(Cl)ccnc3c2)c1`, in test [5], the IC50 was above 50 µM.
As to `NC(=O)c1cc(CNc2ccc3scnc3c2)cc(-c2ccc3c(Nc4ccc5scnc5c4)ccnc3c2)c1`, the RBA in test [6] is 58%.
`COCCNC(=O)c1cc(CNc2ccc(Cl)c(O)c2)cc(-c2ccc3c(Nc4ccc(Cl)c(O)c4)ccnc3c2)c1` yielded an IC50 in test [7] of 0.006 µM.
In test [6], `NC(=O)c1cc(C=O)cc(-c2ccc3c(Nc4ccc5scnc5c4)ccnc3c2)c1` showed an RBA of 70%.
`Oc1cc(Nc2ccnc3cc(-c4ccccc4)ccc23)ccc1Cl`: the IC50 is below 0.001 µM in test [1], 0.006 µM in test [2], 0.079 µM in test [3] and 0.1 µM in test [4].
In the case of `COCCn1c(-c2cnc(-c3ccc(Cl)cc3)[nH]2)nc2cc(C(=O)NCCO)ccc21`, the RBA in test [6] was determined as 30%.
